The term IC50 denotes the concentration needed to halve the response being measured. A lower IC50 goes with greater potency in that assay.

IC50 data for six compounds are collected here from ChEMBL document CHEMBL1133612, “Analogues of amonafide and azonafide with novel ring systems” (J Med Chem, 2000).

What all share (type): functional, cell-based
Assay [1] has as its system L1210. Briefly: Tested for inhibitory activity against murine cell line […], a strain resistant to doxorubicin using MTT assay. As to conditions: Mus musculus. An outline of the steps: (§1)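 Murine L1210 leukaemia cells were tested as a drug-sensitive strain and as a multiple drug-resistant strain that is P-glycoprotein positive. Growth inhibition in both strains was read by MTT assay.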

Assay [2] concerns L1210. Nature of the assay: Tested for inhibitory activity against murine cell line […], a strain sensitive to doxorubicin using MTT assay. The conditions noted are these: Mus musculus. The method, boiled down:
as §1

Assay [3] relates to MCF7. Briefly: Tested for inhibitory activity against human tumor cell line D40, a strain resistant to doxorubicin of breast carcinoma using sulforhodamine B assay.
Assay [4] has as its system MCF7. Nature of the assay: Tested for inhibitory activity against human tumor cell line MCF7, a strain resistant to mitoxantrone of breast carcinoma using sulforhodamine B assay. Background: Sulforhodamine B stains cellular protein and so reports cell mass.
In assay [5] the test system is MCF7. Nature of the assay: Tested for inhibitory activity against human tumor cell line MCF7, a strain sensitive to doxorubicin of breast carcinoma using sulforhodamine B assay.
Another assay has as its system UACC-375. Briefly: Tested for inhibitory activity against human tumor cell line UA375 of melanoma using sulforhodamine B assay.
Assay [6] deals with WiDr. Briefly: Tested for inhibitory activity against a multi drug resistant (MDR) strain of human colon carcinoma WiDr using sulforhodamine B assay (it is MRP positive but non-P-glycoprotein).
Assay [7] deals with WiDr. Nature of the assay: Tested for inhibitory activity against a sensitive strain of human colon carcinoma WiDr using sulforhodamine B assay (it is MRP positive but non-P-glycoprotein).
Assay [8] in a line: Tested for inhibitory activity against human tumor cell line A549 (a non small, drug resistant cell line that does not produce P-glycoprotein) of lung carcinoma using sulforhodamine B assay.
The subject of assay [9] is OVCAR-3. Nature of the assay: Tested for inhibitory activity against human tumor cell line OVCAR-3, a resistant ovarian carcinoma using sulforhodamine B assay.
Assay [10] has as its system L1210. Nature of the assay: Tested for inhibitory activity against murine cell line […] leukemia, a strain resistant to doxorubicin using MTT assay. As to conditions: Mus musculus. The method, boiled down:
as §1
In general terms: Formazan colour is commonly taken as a measure of viable cells.

For assay [11], the system named is L1210. Nature of the assay: Tested for inhibitory activity against murine cell line […] leukemia, a strain sensitive to doxorubicin using MTT assay. The conditions noted are these: Mus musculus. An outline of the steps: as §1
For assay [12], the system named is OVCAR-3. Briefly: Tested for inhibitory activity against human tumor cell line OVCAR-3 a resistant ovarian carcinoma using sulforhodamine B assay.

As for `COc1cccc2c1cc1c3c(cccc32)C(=O)N(CCN(C)C)C1=O`, the IC50 is 1560 nM in the assay with L1210 [1]; 520 nM with L1210 [2]; 820 nM with MCF7 [3]; 900 nM in the assay with MCF7 [4]; 860 nM in the assay on MCF7 [5]; 520 nM with UACC-375. The IC50 in the assay on WiDr [6] amounted to 1300 nM; in the assay on WiDr [7] it was 900 nM; in assay [8], 870 nM; with OVCAR-3 [9], 20 nM.

On to `CN(C)CCN1C(=O)c2cccc3cc4c(c(c23)C1=O)CCCC4`, for which the IC50 was determined as 8 nM in the assay on L1210 [1]; 11 nM in the assay with L1210 [2]; 230 nM in the assay on MCF7 [3]; 150 nM with MCF7 [4]; 100 nM in the assay with MCF7 [5]; 223 nM in the assay on UACC-375. In addition, the IC50 came out at 220 nM in the assay on WiDr [6], 130 nM in the assay with WiDr [7], 18 nM in assay [8] and 70 nM in the assay with OVCAR-3 [9].

In the case of `CN(C)CCN1C(=O)c2cccc3c2c(cc2ncccc23)C1=O`, the half-maximal inhibitory concentration (IC50) in the assay on L1210 [10] came out at 367 nM; in the assay with L1210 [11] it was 493 nM; in the assay with MCF7 [3] it was 320 nM; in the assay on MCF7 [4], 230 nM; in the assay on MCF7 [5], 170 nM; with UACC-375, 617 nM. Further, the IC50 in the assay with WiDr [6] came to 260 nM; in the assay on WiDr [7], 110 nM; in assay [8], 32 nM; in the assay on OVCAR-3 [12], 986 nM.

Regarding `CN(C)CCN1C(=O)c2c(NC(=O)C(C)(C)C)ccc3cc4c(c(c23)C1=O)CCCC4`, the IC50 stood at 1750 nM in the assay with L1210 [1]; 2190 nM in the assay on L1210 [2]; 2000 nM in the assay with MCF7 [3]; 1300 nM in the assay on MCF7 [4]; 950 nM with MCF7 [5]; 8750 nM in the assay with UACC-375. Further, the IC50 in the assay on WiDr [6] is 800 nM; with WiDr [7] it was 750 nM; in assay [8] it was 750 nM; in the assay on OVCAR-3 [9], 656 nM.

Turning to `CN(C)CCN1C(=O)c2cccc3c2c(cc2cccnc23)C1=O`, the IC50 in the assay with L1210 [1] stood at 26 nM; with L1210 [2], 43 nM; in the assay on MCF7 [3] it was 400 nM; with MCF7 [4], 320 nM; in the assay on MCF7 [5], 210 nM; in the assay on UACC-375, 309 nM. Further, the IC50 with WiDr [6] stood at 370 nM; with WiDr [7] it was 195 nM; in assay [8] it was 220 nM; with OVCAR-3 [9] it was 862 nM.

As for `CN(C)CCN1C(=O)c2cccc3c2c(cc2cccc([N+](=O)[O-])c23)C1=O`, the IC50 with L1210 [1] came out at 501 nM; with L1210 [2], 751 nM; in the assay on MCF7 [3], 620 nM; in the assay on MCF7 [4], 440 nM; in the assay with MCF7 [5] it was 360 nM; in the assay with UACC-375, 751 nM. The IC50 with WiDr [6] was found to be 2400 nM; in the assay on WiDr [7], 800 nM; in [8], 950 nM; with OVCAR-3 [9], 626 nM.
